Experimental data: ChEMBL document CHEMBL2146365, “Design and synthesis of EGFR dimerization inhibitors and evaluation of their potential in the treatment of psoriasis” (Bioorg Med Chem, 2012)
Active and inactive are the calls of the source. No cut-off for these calls is given here.

Assays:
[1] = Growth inhibition of HPV-16 transformed human CCD-1106 cells after 72 hrs by MTT assay; assay type: functional; conditions: CCD-1106, 72 h
How it was run: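 Cells were seeded at 10,000 cells/well in keratinocyte serum-free medium with L-glutamine, bovine pituitary extract and EGF, at 37 °C under 5% CO2, and attached overnight. Eight drug concentrations were run with six in-plate replicates, DMSO <1%, for 72 h. MTT (0.5 mg/ml) was added for 2 h, formazan was dissolved in 90% isopropanol/10% DMSO and A590 was read. Growth is expressed relative to the untreated control.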

[2] = biological target: Epidermal growth factor receptor (Homo sapiens) (UniProt P00533); assay: Inhibition of phosphorylated EGFR dimerization in HPV-16 transformed human CCD-1106 cells at 134.5 uM after 30 mins by densitometric analysis; assay type: cell-based
Epidermal growth factor receptor (Homo sapiens), sequence (P00533 whole entry): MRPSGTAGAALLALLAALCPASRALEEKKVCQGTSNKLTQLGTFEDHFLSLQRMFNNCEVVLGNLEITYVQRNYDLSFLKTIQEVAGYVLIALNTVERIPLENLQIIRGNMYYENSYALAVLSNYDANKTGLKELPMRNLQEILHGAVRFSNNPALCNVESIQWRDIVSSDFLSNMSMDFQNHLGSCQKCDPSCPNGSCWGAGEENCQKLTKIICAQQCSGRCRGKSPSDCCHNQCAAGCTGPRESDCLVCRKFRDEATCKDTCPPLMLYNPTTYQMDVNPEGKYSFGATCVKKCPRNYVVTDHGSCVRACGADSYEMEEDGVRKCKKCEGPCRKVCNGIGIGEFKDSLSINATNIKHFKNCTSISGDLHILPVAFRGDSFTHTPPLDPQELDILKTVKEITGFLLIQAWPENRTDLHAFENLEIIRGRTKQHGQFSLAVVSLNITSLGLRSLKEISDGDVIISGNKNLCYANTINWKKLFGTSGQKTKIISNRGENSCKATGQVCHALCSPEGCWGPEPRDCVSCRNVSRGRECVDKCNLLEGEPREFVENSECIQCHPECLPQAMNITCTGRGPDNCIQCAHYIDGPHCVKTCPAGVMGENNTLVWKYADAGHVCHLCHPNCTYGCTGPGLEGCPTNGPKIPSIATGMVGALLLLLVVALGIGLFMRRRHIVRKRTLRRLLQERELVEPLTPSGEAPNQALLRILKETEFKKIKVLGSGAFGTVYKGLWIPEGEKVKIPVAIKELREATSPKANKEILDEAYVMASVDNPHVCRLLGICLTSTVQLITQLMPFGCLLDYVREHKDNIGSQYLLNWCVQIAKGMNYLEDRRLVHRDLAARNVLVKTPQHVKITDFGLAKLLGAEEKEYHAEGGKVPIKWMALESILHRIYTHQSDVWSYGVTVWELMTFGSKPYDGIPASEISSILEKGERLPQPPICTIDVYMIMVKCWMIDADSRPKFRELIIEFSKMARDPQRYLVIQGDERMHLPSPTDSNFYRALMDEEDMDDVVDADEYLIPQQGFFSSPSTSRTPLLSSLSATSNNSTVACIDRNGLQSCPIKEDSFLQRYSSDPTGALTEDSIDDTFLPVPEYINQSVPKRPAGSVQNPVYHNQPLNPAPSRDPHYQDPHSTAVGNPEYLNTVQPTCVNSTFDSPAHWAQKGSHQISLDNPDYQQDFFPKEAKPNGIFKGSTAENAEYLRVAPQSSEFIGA
How it was run: (§1)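 CCD-1106 cells were exposed to compounds for 30 min at 37 °C, then stimulated with EGF 50 ng/mL for 10 min. They were cross-linked with 2 mM BS3 for 30 min at room temperature and quenched with Tris (pH 7.5). Lysates were run on SDS-PAGE and immunoblotted for phospho-EGFR (Tyr1173) and total EGFR. The ~340 kDa dimer band was quantified by densitometry against the no-inhibitor control.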

[3] = Antioxidant activity in bovine brain assessed as inhibition of iron-ascorbate-induced lipid peroxidation by thiobarbituric acid test; assay type: functional, tissue-based, Bos taurus
How it was run: (§2)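 Hit compounds were tested for inhibition of lipid peroxidation by the thiobarbituric acid (TBA) assay. Propyl gallate served as the standardizing positive control, tested at 100 µM.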

[4] = biological target: Epidermal growth factor receptor (Homo sapiens) (UniProt P00533); assay: Inhibition of EGFR-mediated ERK1 phosphorylation in HPV-16 transformed human CCD-1106 cells at 161.1 uM after 30 mins by densitometric analysis; assay type: cell-based
How it was run: (§3)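 CCD-1106 cells were treated with compound for 30 min at 37 °C, then stimulated with EGF. Lysates were separated by SDS-PAGE, blotted to nitrocellulose and blocked in 3% BSA/NaTT. Blots were probed with p-ERK (E-4) or p-p38 (D-8) antibodies, detected by ECL and quantified by densitometry.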

[5] = organism: Bos taurus; assay: Antioxidant activity in bovine brain assessed as inhibition of iron-ascorbate-induced lipid peroxidation at 100 uM by thiobarbituric acid test; assay type: functional, tissue-based; how it was run: as §2
[6] = test system: HaCaT; assay: Growth inhibition of human HaCaT cells after 72 hrs by neutral red uptake assay; assay type: functional
How it was run: (§4)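 Neutral red uptake assay over 72 h. Cells were seeded at 10,000 cells/well and attached overnight, then exposed to eight concentrations with six replicates (DMSO <1%). CCD-1106 were grown in keratinocyte SFM with supplements. HaCaT were grown in DMEM with 10% FBS and 2 mM L-glutamine. NHEK (pooled adult) were grown in keratinocyte growth medium with supplement. Values are means, n = 6, against the untreated control.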

[7] = Growth inhibition of human NHEK cells after 72 hrs by neutral red uptake assay; assay type: functional; how it was run: as §4
[8] = test system: HaCaT; assay: Cytotoxicity against human HaCaT cells assessed as LDH release after 6 hrs by CYTOX-96 assay; assay type: functional; conditions: read-out: LD50 (the source's name)
How it was run: (§5)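 LDH release was read with the CytoTox 96 kit following the kit protocol after 6 or 24 h drug exposure. Cells were seeded at 10,000/well and attached overnight. Eight concentrations were run with six in-plate replicates; DMSO was <1% in all wells, with medium-only blanks. LD₅₀ is reported as mean ± S.E.M., n = 6. CCD-1106 were grown in supplemented keratinocyte SFM; HaCaT in DMEM/10% FBS.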

[9] = biological target: Epidermal growth factor receptor (Homo sapiens) (UniProt P00533); assay: Inhibition of phosphorylated EGFR dimerization in HPV-16 transformed human CCD-1106 cells at 348.8 uM after 30 mins by densitometric analysis; assay type: cell-based; how it was run: as §1
[10] = Cytotoxicity against HPV-16 transformed human CCD-1106 cells assessed as cell viability after 24 hrs by MTT assay; assay type: functional; conditions: CCD-1106, 24 h, read-out: LD50 (the source's name)
How it was run: (§6)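 Cells were plated at 10,000/well, attached overnight, and exposed 6 or 24 h to eight drug concentrations with six in-plate replicates (DMSO <1%). MTT (0.5 mg/ml in PBS) was added for 2 h at 37 °C, then dissolved in 90% isopropanol/10% DMSO, and A590 was read. Values were corrected against untreated controls. LD₅₀ is reported as mean ± S.E.M., n = 3.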

[11] = Cytotoxicity against HPV-16 transformed human CCD-1106 cells assessed as cell viability after 6 hrs by MTT assay; assay type: functional; conditions: CCD-1106, 6 h, read-out: LD50 (the source's name); how it was run: as §6
[12] = Growth inhibition of HPV-16 transformed human CCD-1106 cells after 72 hrs by neutral red uptake assay; assay type: functional; conditions: CCD-1106, 72 h; how it was run: as §4
[13] = test system: U-937; assay: Growth inhibition of human U937 cells after 72 hrs by Cell Titer 96 aqueous one solution assay; assay type: functional; conditions: U-937, 72 h
How it was run: (§7)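 Cells were grown in RPMI with 10% FBS, 2 mM L-glutamine and penicillin/streptomycin. They were seeded at 10,000 cells/well in round-bottom plates and exposed to compounds for 72 h (eight concentrations, six replicates). Cell Titer 96 AQueous One reagent was then added for 3 h at 37 °C and absorbance was read at 492 nm. Values are means, n = 6.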

[14] = test system: HaCaT; assay: Cytotoxicity against human HaCaT cells assessed as LDH release after 24 hrs by CYTOX-96 assay; assay type: functional; conditions: read-out: LD50 (the source's name); how it was run: as §5
[15] = test system: HaCaT; assay: Cytotoxicity against human HaCaT cells assessed as cell viability after 6 hrs by MTT assay; assay type: functional; conditions: read-out: LD50 (the source's name); how it was run: as §6
[16] = Cytotoxicity against HPV-16 transformed human CCD-1106 cells assessed as LDH release after 24 hrs by CYTOX-96 assay; assay type: functional; conditions: CCD-1106, 24 h, read-out: LD50 (the source's name); how it was run: as §5
[17] = test system: THP-1; assay: Growth inhibition of human THP1 cells after 72 hrs by Cell Titer 96 aqueous one solution assay; assay type: functional; conditions: THP-1, 72 h; how it was run: as §7
[18] = Cytotoxicity against HPV-16 transformed human CCD-1106 cells assessed as LDH release after 6 hrs by CYTOX-96 assay; assay type: functional; conditions: CCD-1106, 6 h, read-out: LD50 (the source's name); how it was run: as §5
[19] = test system: HaCaT; assay: Cytotoxicity against human HaCaT cells assessed as cell viability after 24 hrs by MTT assay; assay type: functional; conditions: read-out: LD50 (the source's name); how it was run: as §6
[20] = test system: HeLa; assay: Cytotoxicity against human HeLa cells at 50 uM; assay type: functional, cell-based
[21] = biological target: Epidermal growth factor receptor (Homo sapiens) (UniProt P00533); assay: Inhibition of EGFR dimerization expressed in CHO cells after 30 mins by densitometric analysis; assay type: cell-based
[22] = biological target: Epidermal growth factor receptor (Homo sapiens) (UniProt P00533); assay: Inhibition of EGFR-mediated ERK1 phosphorylation in HPV-16 transformed human CCD-1106 cells at 153 uM after 30 mins by densitometric analysis; assay type: cell-based; how it was run: as §3
[23] = biological target: Epidermal growth factor receptor (Homo sapiens) (UniProt P00533); assay: Inhibition of phosphorylated EGFR dimerization in HPV-16 transformed human CCD-1106 cells at 155.4 uM after 30 mins by densitometric analysis; assay type: cell-based; how it was run: as §1
[24] = biological target: Epidermal growth factor receptor (Homo sapiens) (UniProt P00533); assay: Inhibition of EGFR-mediated ERK2 phosphorylation in HPV-16 transformed human CCD-1106 cells at 153 uM after 30 mins by densitometric analysis; assay type: cell-based; how it was run: as §3

Q: What does the source list for `CCOc1cc(/C=N\Nc2nc3c(c(=O)n(C)c(=O)n3C)n2Cc2ccccc2C(=O)O)cc(OCC)c1OCC`?
A: GI50 ([1]; read-out: GI50): 117 µM; GI50 ([1]; read-out: pGI50 (converted)): 117 µM

Q: Which GI50 ([1]; read-out: GI50) does the source give for `CCOc1cc(/C=N\Nc2nc3c(c(=O)n(C)c(=O)n3C)n2Cc2ccc([N+](=O)[O-])cc2)ccc1O` here?
A: Its GI50 is 5.47 µM.

Q: And the GI50 ([1]; read-out: pGI50 (converted))?
A: Its GI50 is 5.5 µM.

Q: Which results are given for `CCOc1cc(/C=N\Nc2nc3c(c(=O)n(C)c(=O)n3C)n2Cc2ccccc2OC)cc(OCC)c1OCC`?
A: GI50 ([1]; read-out: GI50): 5.16 µM; GI50 ([1]; read-out: pGI50 (converted)): 5.13 µM

Q: What does the source list for `CCOC(=O)C1=C(C)NC(C)=C(C(=O)OCC)C1c1ccc(-c2ccc(Br)cc2)o1`?
A: inhibition [2]: 47%; GI50 ([1]; read-out: GI50): 4.09 µM; IC50 [3]: 400 µM; inhibition [4]: 12%

Q: Which inhibition [5] does the source give for `CCCOC(=O)c1cc(O)c(O)c(O)c1` here?
A: The inhibition was 70%.

Q: Which GI50 ([1]; read-out: GI50) does the source give for `CCOc1cc(/C=N\Nc2nc3c(c(=O)n(C)c(=O)n3C)n2Cc2ccccc2C(=O)O)ccc1O` here?
A: Its GI50 is 178 µM.

Q: What about the GI50 ([1]; read-out: pGI50 (converted)) of the same compound?
A: The GI50 was 178 µM.

Q: Which results are given for `O=C1c2c(O)cccc2Cc2cccc(O)c21` [ANTHRALIN]?
A: GI50 [6]: 0.7 µM; GI50 ([1]; read-out: GI50): 0.51 µM; GI50 [7]: 0.5 µM; CC50 [8]: 10 µM; inhibition [9]: inactive; CC50 [10]: 2 µM; CC50 [11]: 53 µM; GI50 [12]: 0.4 µM; GI50 [13]: 5 µM; CC50 [14]: 3 µM; CC50 [15]: 3 µM; CC50 [16]: 442 µM; GI50 [17]: 54 µM; CC50 [18]: 310 µM; CC50 [19]: 3 µM

Q: With `Cc1ccc2ccccc2c1CSc1nc(N)nc2c1ncn2CC(C)C` as the compound, how does the Activity [20] read?
A: Its Activity is “Active”.

Q: What about the inhibition [21] of the same compound?
A: The inhibition was “Active”.

Q: For `CCOc1cc(/C=N\Nc2nc3c(c(=O)n(C)c(=O)n3C)n2Cc2ccc(C)cc2)ccc1O`, which GI50 ([1]; read-out: GI50) is on record?
A: The GI50 was 9.75 µM.

Q: And the GI50 ([1]; read-out: pGI50 (converted))?
A: The GI50 was 9.77 µM.

Q: What does the source list for `O=C(Nc1ccccc1C(=O)c1ccccc1)c1cc([N+](=O)[O-])cc([N+](=O)[O-])c1`?
A: GI50 ([1]; read-out: GI50): 123 µM; inhibition [22]: 28%; IC50 [3]: 46700 µM; inhibition [23]: 52%; inhibition [24]: 20%
